UCH37 DUB inh: human UCH37 deubiquitinating enzyme inhibition. Q9Y5K5. purified proteasome/UCH37, Ub-AMC cleavage fluorescence. inhibition, % (test concentration not listed). actives 0.33% (n = 330,000);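 active means mean inhibition over replicate wells above about 20%, limit read from the data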
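system = Proteasome-associated human UCH37 deubiquitinase | amount = 0.15 nM proteasome as dispensed | medium = pH 7.4 Tris-HCl (50 mM) with ovalbumin, ATP-MgCl2, DTT | incubation = 30 min preincubation with enzyme, 25 min cleavage at room temperature | detection = AMC fluorescence 355/460 nm | read-out basis = percent inhibition | controls = no-proteasome and no-compound wells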
PKA-R2B activ: activates the human PKA-R2B holoenzyme complex. PKA-R2B holoenzyme dissociation, Cy5-IP20 fluorescence polarization; R2B truncated from residue 108, S112A mutant; 0% DMSO only, 100% 113 µM cGMP. P22694+P31323. actives 0.079% (n = 340,000). AID 504700. activation, % at 11.4 µM;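 active means activation above a cutoff set at the mean over all compounds plus 3 SD, cut at about 18% in these data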;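 further: higher means more holoenzyme dissociation and a rise in polarization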
Target sequence (P31323 whole entry, looked up, other chains not shown, the tested form may be a part): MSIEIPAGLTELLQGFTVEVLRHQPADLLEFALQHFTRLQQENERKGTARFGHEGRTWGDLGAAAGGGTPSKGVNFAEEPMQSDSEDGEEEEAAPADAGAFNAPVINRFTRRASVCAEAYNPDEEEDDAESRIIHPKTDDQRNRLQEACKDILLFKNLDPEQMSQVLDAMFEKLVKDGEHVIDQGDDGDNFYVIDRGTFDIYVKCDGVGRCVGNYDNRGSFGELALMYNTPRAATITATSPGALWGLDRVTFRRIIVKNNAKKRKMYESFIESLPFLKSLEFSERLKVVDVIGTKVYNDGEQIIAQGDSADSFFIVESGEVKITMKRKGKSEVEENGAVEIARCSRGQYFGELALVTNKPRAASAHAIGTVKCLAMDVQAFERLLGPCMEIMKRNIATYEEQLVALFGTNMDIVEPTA
Rin1 Abl inh: blocks binding of human Rin1 to Abl | TR-FRET Rin1/Abl binding, biochemical | inhibition, % at 7.35 µM | actives 0.4% (n = 360,000); in the data active means inhibition above about 5%, passing the limit was not always enough
PKA-R1A act: activators of PKA-R1A complex. P00514+P68181. PKA-R1A dissociation, Cy5-IP20 fluorescence polarization; scaled: DMSO 0%, 113 µM cGMP 100%. actives 0.083% (n = 340,000). AID 504707. activation, % at 11.4 µM;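 active means percent activation above the mean of all tested compounds plus 3 SD, cut at about 19% in these data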;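 further: higher means more PKAc released from R1A so a rise in polarization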
Hits are given with their value; . = inactive; / = no result shown. An excerpt weighted towards active compounds, which were near 0.79% of everything screened.

SMILES | UCH37 DUB inh | PKA-R2B activ | Rin1 Abl inh | PKA-R1A act
COc1ccc(NC(=O)/C(C#N)=C/c2ccc(Br)o2)cc1 | . | . | . | .
CN(CC(=O)Nc1ccccc1Cl)C(=O)COC(=O)c1ccc(S(=O)(=O)C(F)F)cc1 | . | . | . | .
Cn1c(O)c(C=Nc2ccc(N3CCOCC3)cc2)c(=O)n(C)c1=S | 33.7 | . | . | .
CC(=O)Nc1ccc(S(=O)(=O)N2CCN(c3nc(NC4CCCC4)c4ccccc4n3)CC2)cc1 | . | . | 11.4 | .
COc1ccc(Br)c(C(=O)NNC(=O)c2ccc(NS(=O)(=O)c3cccs3)cc2)c1 | . | . | . | .
O=C1N(Cc2cccnc2)C[C@@H]2C[C@@H](c3ccc4nonc4c3)N3CCC[C@@]123 | . | . | . | .
COC(=O)c1ccccc1NC(=O)NCc1cccnc1 | . | . | . | .
CC(=O)N1CCc2cc(N=NC3=C(O)CC(C)(C)CC3=O)ccc21 | 23.6 | . | . | .
COCc1cc(=O)[nH]c(N=C(N)Nc2ccccc2C)n1 | 29.2 | / | / | /
O=C1NC(=S)S/C1=C\c1ccc(SCc2ccco2)o1 | / | . | 11.8 | .
Cc1ccc(NC(=S)C2=C(O)c3sccc3N(C)S2(=O)=O)cc1 | 24.0 | . | . | .
Nc1nnc2c(n1)CCCC2 | 21.1 | . | . | .
Cc1ccc(C)c2[nH]c(=O)c(C(c3nnnn3CCc3ccccc3)N3CCOCC3)cc12 (stereo not given) | . | . | . | .
CC(C)(C)OC(=O)CNC(=O)c1[nH]cnc1C(=O)NCC(=O)OCc1ccccc1 | 30.5 | . | . | .
CCN(CC(=O)Nc1c(F)cccc1F)C(=O)c1ccc(C(F)(F)F)cc1 | . | . | . | .
COc1ccc(C(=O)NN=Cc2sc3ccccc3c2O)cc1 | . | / | / | /
CC(C)(C)OC(=O)N1CCN(C(=O)c2ncn(Cc3ccccc3)c2C(=O)N2CCN(C(=O)OC(C)(C)C)CC2)CC1 | 29.0 | . | . | .
CCOC(=O)C1(CC2CC2)CCN(Cc2cn[nH]c2-c2ccccc2)CC1 | . | . | . | .
CC1CC(=O)c2c(cc3c(-c4c(O)cc(O)c5c(O)c6c(cc45)OC(C)CC6=O)c(O)cc(O)c3c2O)O1 (stereo not given) | 21.5 | . | . | .
CC1=NN(c2ccccc2)C(=O)/C1=C\c1cn(-c2ccccc2)nc1C | . | . | . | .
COc1ccc(C=NNc2ccc(S(=O)(=O)Nc3ccccc3C(=O)O)cc2[N+](=O)[O-])c(OC)c1 | 31.5 | . | . | .
O=C(CC1C(=O)NCCN1C(=O)Nc1ccccc1)Nc1cccc(C(F)(F)F)c1 (stereo not given) | . | . | . | .
Cc1ccccc1N=Nc1c(C)[nH]n(-c2ccccc2)c1=O | . | / | / | /
CSc1ccc(C=NNc2ccc(S(=O)(=O)Nc3ccccc3C(=O)O)cc2[N+](=O)[O-])cc1 | 22.4 | . | . | .
CN(C)c1ncc(C2=C(Cl)C(=O)C(N3CCCC3)=C(Cl)C2=O)s1 | . | . | 10.6 | .
SMILES | UCH37 DUB inh | PKA-R2B activ | Rin1 Abl inh | PKA-R1A act
CN(C)S(=O)(=O)c1ccc(C(=O)Nc2ccc(OCC(=O)N3CCOCC3)cc2)cc1 | . | . | . | .
COc1ccc(OC)c(-c2csc(NC(=O)CSc3ccc([N+](=O)[O-])cc3)n2)c1 | 33.1 | . | . | .
Cc1[nH]n(-c2ccccc2)c(=O)c1N=Nc1nccs1 | 20.7 | . | . | .
COc1ccc(-c2n[nH]c3c2CN(C(=O)c2ccccc2)CC3)cc1 | . | . | . | .
CN(C)c1ccc(C(=O)N=c2sccn2C)cc1[N+](=O)[O-] | . | . | . | .
CCOc1cc(/C=C2\C(=O)NN(c3ccccc3)C2=O)cc([N+](=O)[O-])c1O | . | . | . | .
Cc1c(Cl)cccc1NC(=S)N(Cc1cccs1)C1CCCC1 | . | . | . | .
CCCNC(=O)c1cc2c3ccccc3n(C)c2s1 | . | . | . | .
Cc1cc(C)c(S(=O)(=O)N=C2C=C(Sc3ncn[nH]3)C(=O)c3ccccc32)cc1C | 30.7 | / | / | /
CCOc1cc(/C=C2\NC(=O)NC2=O)cc([N+](=O)[O-])c1O | 21.0 | . | . | .
O=C1C(Cl)=C(NS(=O)(=O)c2ccc([N+](=O)[O-])cc2)C(=O)c2ccccc21 | 24.5 | . | . | .
CC1=C(C#N)c2nc(N)c(C#N)c(C)c2/C1=C\c1ccc(-c2ccccc2C(=O)O)o1 | 22.5 | . | . | .
Oc1ccc(N=Cc2ccc(O)c(O)c2)cc1 | . | . | . | .
O=C(/C=C/c1ccc(Cl)cc1)N(Cc1ccccc1)c1ccccn1 | 27.2 | . | . | .
NC1=NC(=O)/C(=C\c2ccc(O)c([N+](=O)[O-])c2)S1 | 23.6 | . | . | .
CN(C)c1ccc(/C=C(/NC(=O)c2ccccc2)C(=O)NN=Cc2ccc([N+](=O)[O-])c(O)c2)cc1 | 20.2 | / | / | /
O=C(O)CN1C(=O)/C(=C\c2cc(Br)ccc2OCc2ccccc2F)SC1=S | 24.1 | . | . | .
CC(=O)c1ccc(-c2ccc(/C=C(/Sc3n[nH]c(C)n3)C(=O)O)o2)cc1 | 20.9 | . | . | .
CC1=NC(=O)C(N=Nc2ccccc2C(=O)O)N1c1ccccc1 (stereo not given) | 20.7 | / | . | /
O=C(O)c1ccccc1NS(=O)(=O)c1ccc(NN=Cc2ccccc2F)c([N+](=O)[O-])c1 | . | 22.6 | . | .
CCCCCCCCCCCCCCCC[n+]1cccc2ccccc21 | 87.7 | . | . | .
O=C(NCC(c1cccnc1)N1CCN(c2ccccc2F)CC1)c1ccccc1 (stereo not given) | . | . | . | .
CC(Oc1cccc(Br)c1)C(=O)Nc1cccc(S(=O)(=O)N2CCOCC2)c1 (stereo not given) | . | . | . | .
CC(C)(C)S(=O)(=O)N1C[C@@H]2CC/C=C\C/C(c3ccccc3)=C\2[C@H]1CCO | 20.5 | . | . | .
O=C(NCCC1=CCCCC1)C1CCN(S(=O)(=O)c2cnc[nH]2)CC1 | 20.4 | . | . | .
SMILES | UCH37 DUB inh | PKA-R2B activ | Rin1 Abl inh | PKA-R1A act
Nc1ncnc(Nc2cc(C(F)(F)F)cc(C(F)(F)F)c2)n1 | . | . | . | .
O=C(N/N=C/c1ccc(O)c(O)c1O)/C(=C/c1ccc([N+](=O)[O-])cc1)NC(=O)c1ccccc1 | / | . | 15.2 | .
NC(=O)c1ccc(N=C2C(=O)Nc3ccc([N+](=O)[O-])cc32)cc1 | 84.4 | . | . | .
COc1ccc(NS(=O)(=O)c2ccc(OC)c(OC)c2)cc1OC | . | . | . | .
N#C/C(=C\c1ccc(Cl)cc1)c1nc(-c2ccco2)cs1 | . | . | . | .
O=C(NCCC1=CCCCC1)C1CCN(S(=O)(=O)c2ccccc2)CC1 | . | . | . | .
O=C(COc1ccc2ccccc2c1)N1CCN(C(=O)c2ccco2)CC1 | . | . | . | .
COc1ccc(OC)c(NC(=O)COc2ccc(S(=O)(=O)N3CCCC3)cc2)c1 | . | . | . | .
C#CCOc1ccc(/C=C2/C(=O)N(c3ccc(S(N)(=O)=O)cc3)N=C2C)cc1OC | / | . | . | .

Assay outcomes from PubChem.
